Measurements reported in publication PMC6175223 (Journal of Clinical Pharmacology, 2018).
Where two headings read alike, the source gives them in different places.

Experiments:
[1] = Study A: caffeine clearance in smokers and nonsmokers; assay type: in vivo, human; details: for Caffeine plasma clearance CL/F: 200 mg oral caffeine, geometric mean
Procedure, shortened: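 A 200 mg oral caffeine capsule was given on day 6 after an overnight fast of ≥10 h, with a methylxanthine-free diet for ≥1 week before and during the study. Plasma caffeine and paraxanthine were sampled predose and at 0.5–12 h. LC-MS/MS, LLOQ 20 ng/mL. Noncompartmental CL/F. ANOVA on ln-transformed data with cohort as fixed effect; smoker/nonsmoker geometric means.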

[2] = Study B safety assessment; assay type: in vivo, human
Procedure, shortened: (§1)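 Safety was monitored by adverse-event reporting, physical examination, vital signs, 12-lead ECG and clinical laboratory tests. Concomitant medications and AEs were recorded from signing of the consent form until a follow-up safety telephone call. SAEs made known within 28 days after the last investigational dose were also recorded, as were later SAEs suspected to be related.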

[3] = Study A; assay type: in vivo, human; details: for Cmax / Vd/F / half-life / Tmax: male, human, plasma, oral, 4 mg; for Cmax / Vd/F / half-life / CL/F: geometric mean (geometric CV%); for Vd/F: Vz/F; for Tmax: median (minimum, maximum)
[4] = Study B; assay type: in vivo, human; details: for AUC(0-inf) / Cmax / Vd/F / half-life / Tmax: male, human, plasma; for Cmax / Vd/F / half-life / CL/F: geometric mean (geometric CV%); for Vd/F: Vz/F; for Tmax: median (minimum, maximum)
[5] = cited from earlier work
[6] = healthy adult men; cited from earlier work
[7] = cited from earlier work; remark: listed apart in the source
[8] = tested on: CYP2D6; details: in vitro; earlier data, no reference given; cited from earlier work
[9] = Study A safety assessment; assay type: in vivo, human
Procedure, shortened: as §1

[10] = tested on: CYP3A4; details: in vitro; earlier data, no reference given; cited from earlier work
[11] = tested on: CYP2C19; details: in vitro; earlier data, no reference given; cited from earlier work
[12] = tested on: CYP1A2; details: in vitro; earlier data, no reference given; cited from earlier work
[13] = smokers compared with nonsmokers
[14] = oral, 4 mg, pomalidomide 4 mg administered alone
[15] = oral, 4 mg, pomalidomide 4 mg administered with fluvoxamine
[16] = with fluvoxamine compared with alone
[17] = multiple dose, 0.5- to 2-mg dose range

## Cn1c(=O)c2c(ncn2C)n(C)c1=O [caffeine]
[1]; nonsmokers (cohort B)
  Caffeine plasma clearance CL/F: 5.3 L/h
[1]; smokers (cohort A)
  Caffeine plasma clearance CL/F: 9.9 L/h
[1]; smokers versus nonsmokers
  Caffeine clearance, fold higher in smokers than in nonsmokers: approximately 2 fold

## Nc1cccc2c1C(=O)N(C1CCC(=O)NC1=O)C2=O (stereo not shown) [pomalidomide]
[2]; single oral 4 mg pomalidomide coadministered with multiple oral 50-mg doses of fluvoxamine, healthy male subjects
  Safety and tolerability: safe and well tolerated
[2]; study B
  Deaths, SAEs, or TEAEs leading to discontinuation: No deaths, SAEs, or TEAEs leading to discontinuation were reported
  TEAEs related to the study drug: No subject reported at least 1 TEAE related to the study drug
[2]; study B overall, 1 of 15 subjects
  Subjects reporting TEAEs: 6.7%
[3]; nonsmokers
  Cmax: 56.3 ng/mL
  Vd/F: 65.8 L
  Tmax: 3 h
  CL/F: 5.8 L/h
[3]; smokers
  Cmax: 64.4 ng/mL
  Vd/F: 59.7 L
  Tmax: 1.8 h
  CL/F: 8.6 L/h
[3]; t1/2, nonsmokers
  half-life: 7.8 h
[3]; t1/2, smokers
  half-life: 4.8 h
[3]; nonsmokers, listed as Pomalidomide
  CL/F: 5.8 (19.6) L/h
[3]; [13]
  Decrease of AUC0-inf (lower in smokers): 32.3%
  Increase of Cmax (higher in smokers): 14.4%
[3]; smokers/nonsmokers
  Ratio (%) of geometric means, AUC0-inf: 67.7%
  Ratio (%) of geometric means, Cmax: 114.4%
[3]; smokers, listed as Pomalidomide
  CL/F: 8.6 (32.5) L/h
[4]; oral
  AUC(0-inf): 1190 ng·h/mL
[4]; oral, 4 mg
  AUC(0-inf): 526 ng·h/mL
[4]; [14]
  Cmax: 49.2 ng/mL
  Vd/F: 65.4 L
  Tmax: 3 h
[4]; [15]
  Cmax: 59.5 ng/mL
  Vd/F: 64 L
  Tmax: 4.5 h
[4]; oral, 4 mg, t1/2, pomalidomide 4 mg administered alone
  half-life: 6 h
[4]; oral, 4 mg, t1/2, pomalidomide 4 mg administered with fluvoxamine
  half-life: 13.1 h
[4]; po, 4 mg
  AUC(0-inf): 526 ng·h/mL
[4]; pomalidomide 4 mg administered alone
  CL/F: 7.6 L/h
[4]; pomalidomide 4 mg administered with fluvoxamine
  CL/F: 3.4 L/h
[4]; [16]
  Increase of AUC0-inf: 125.1%
  Increase of Cmax: 23.7%
[4]; with fluvoxamine versus alone
  Ratio (%) of geometric means, AUC0-inf: 225.1%
  Ratio (%) of geometric means, Cmax: 123.7%
[5]
  mean apparent terminal half-life (t1/2): approximately 7.5 hours
[5]; [17]
  Accumulation (AUC and Cmax): less than 14.0%
  Time to steady state: ≤ 3 days
[5]; single dose up to 50 mg
  Dose proportionality of systemic exposure (AUC): approximately dose‐proportional
[6]
  Fraction of the dose excreted in urine as unchanged drug: < 5.0 % of the administered dose
  Renal excretion of pomalidomide-related material: ~73.0 % of the administered dose
[7]; coadministration of ketoconazole
  Change in pomalidomide exposure (in words): mild increase in pomalidomide exposure that was not considered clinically relevant
[7]; concomitant fluvoxamine and ketoconazole, healthy men
  Change in mean pomalidomide exposure (in words): approximately doubled
[7]; prior drug interaction study
  t1/2: 6.1 h
[7]; single 4-mg dose with CYP3A inhibitor ketoconazole versus alone
  Increase of total drug exposure: 18.8%
[7]; single 4-mg dose with ketoconazole + fluvoxamine versus alone
  Increase of total drug exposure: 145.7%
[8]
  Metabolism by CYP enzyme: to a minor extent
[1]; in vivo, study A
  Correlation between caffeine clearance and pomalidomide clearance: good correlation
[9]; only TEAEs that occurred after pomalidomide dosing
  Difference in incidence of TEAEs between smokers and nonsmokers: no difference
[9]; single oral dose of 4 mg in healthy male smokers and nonsmokers ≥ 40 to ≤ 80 years old
  Safety and tolerability: safe and well tolerated
[9]; study A
  Deaths: no deaths
  Number of TEAEs suspected of being related to the study drug: 22
  SAEs or severe TEAEs: No subject experienced an SAE or severe TEAE
[9]; study A overall
  Number of TEAEs reported: 37
[9]; study A, 12 subjects
  Subjects reporting TEAEs suspected of being related to the study drug: 21.8%
[9]; study A, all presyncope, not considered related to the study drug
  Number of TEAEs of moderate severity: 3
[10]
  Metabolism by CYP enzyme: capable of metabolizing pomalidomide
[11]
  Metabolism by CYP enzyme: to a minor extent
[12]
  Metabolism by CYP enzyme: capable of metabolizing pomalidomide
